Reference: ChEMBL document CHEMBL1136228 (Bioorg Med Chem Lett, 2003)
Values joined by “and” are separate entries in the source; they are usually repeats but may differ in a detail not shown here. Equal entries are not always repeated.

How the values were obtained:
[1] = biological target: T1, Peroxisome proliferator-activated receptor alpha (Homo sapiens, UniProt Q07869)
T1 sequence (Q07869 whole entry): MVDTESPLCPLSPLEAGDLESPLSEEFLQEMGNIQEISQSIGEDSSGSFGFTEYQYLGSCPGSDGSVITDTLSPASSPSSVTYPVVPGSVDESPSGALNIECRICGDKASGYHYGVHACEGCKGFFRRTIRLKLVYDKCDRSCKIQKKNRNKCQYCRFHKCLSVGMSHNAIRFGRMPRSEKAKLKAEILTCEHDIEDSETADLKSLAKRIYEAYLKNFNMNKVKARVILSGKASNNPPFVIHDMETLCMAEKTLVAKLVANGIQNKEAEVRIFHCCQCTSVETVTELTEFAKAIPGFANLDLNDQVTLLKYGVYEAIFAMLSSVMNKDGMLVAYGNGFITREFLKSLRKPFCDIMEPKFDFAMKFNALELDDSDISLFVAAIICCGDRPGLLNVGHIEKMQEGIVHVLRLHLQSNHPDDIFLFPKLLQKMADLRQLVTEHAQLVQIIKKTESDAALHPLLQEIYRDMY

[2] = biological target: T2, Peroxisome proliferator-activated receptor gamma (Homo sapiens, UniProt P37231)
T2 sequence (P37231 whole entry): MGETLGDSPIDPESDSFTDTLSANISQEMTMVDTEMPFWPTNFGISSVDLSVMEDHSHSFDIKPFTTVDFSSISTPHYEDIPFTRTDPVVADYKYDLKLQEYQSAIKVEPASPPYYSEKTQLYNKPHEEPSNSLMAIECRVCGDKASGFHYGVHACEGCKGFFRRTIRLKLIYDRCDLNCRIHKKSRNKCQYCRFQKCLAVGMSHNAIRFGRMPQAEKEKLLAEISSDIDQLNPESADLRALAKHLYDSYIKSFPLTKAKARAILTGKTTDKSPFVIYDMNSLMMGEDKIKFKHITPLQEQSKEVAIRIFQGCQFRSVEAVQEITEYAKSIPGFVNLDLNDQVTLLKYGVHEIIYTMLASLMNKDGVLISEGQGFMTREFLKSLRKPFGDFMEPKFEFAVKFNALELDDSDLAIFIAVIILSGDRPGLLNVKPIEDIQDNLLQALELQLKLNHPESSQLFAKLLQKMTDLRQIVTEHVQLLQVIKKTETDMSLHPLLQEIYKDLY

[3] = biological target: T2, Peroxisome proliferator-activated receptor gamma; remark: listed apart in the source
[4] = biological target: T1, Peroxisome proliferator-activated receptor alpha; remark: listed apart in the source
Rattus norvegicus [5] = test: Triglyceride change in Sprague-Dawley rat after 30 mg/kg peroral administration; details: route oral
Rattus norvegicus [6] = test: Total Cholesterol change in Sprague-Dawley rat after 30 mg/kg peroral administration; details: route oral
[7] = biological target: T2, Peroxisome proliferator-activated receptor gamma; test: Binding affinity towards peroxisome proliferator activated receptor gamma (PPAR gamma); weakly active
Mus musculus [8] = test: Fasting plasma glucose levels after 5 mg/kg peroral administration in db/db Mouse; type: functional; details: route oral
Outline: (§1)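 db/db (lepr db-3J/lepr db-3J) mice dosed orally once daily for 11 days; fasting plasma glucose measured at day 11. Correction is expressed as mean glucose lowering, as a percentage of the difference between vehicle-treated db/db and lean control mice.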

Rattus norvegicus [9] = test: Brown adipose tissue weight in Sprague-Dawley rat after 30 mg/kg peroral administration; details: route oral
Rattus norvegicus [10] = test: Heart weight of Sprague-Dawley rat after 30 mg/kg peroral administration; details: route oral
Rattus norvegicus [11] = test: Body weight of Sprague-Dawley rat after 30 mg/kg peroral administration; details: route oral
Mus musculus [12] = test: Fasting plasma glucose levels after 15 mg/kg peroral administration in db/db Mouse; type: functional; details: route oral
Outline: as §1

[13] = biological target: T1, Peroxisome proliferator-activated receptor alpha; test: Binding affinity towards peroxisome proliferator activated receptor alpha (PPAR alpha); Not active
Outline: (§2)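 Scintillation proximity (SPA) radioligand binding assay run at 15 C. The IC50 is converted to an apparent Ki with the Cheng-Prusoff equation.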

[14] = biological target: T1, Peroxisome proliferator-activated receptor alpha; test: Binding affinity towards human peroxisome proliferator activated receptor alpha (PPAR alpha) by HTRF assay; Not active
Mus musculus [15] = test: Fasting plasma glucose level after 10 mg/kg peroral administration in db/db Mouse; type: functional; details: route oral
Outline: as §1

Mus musculus [16] = test: Fasting plasma glucose levels after 30 mg/kg peroral administration in db/db Mouse; type: functional; details: route oral
Outline: as §1

[17] = Bioavailability was determined in rat; type: ADME, organism-based; details: in vivo
Rattus norvegicus [18] = test: Body weight of Sprague-Dawley rat after 10 mg/kg peroral administration; details: route oral
Rattus norvegicus [19] = test: Brown adipose tissue weight in Sprague-Dawley rat after 10 mg/kg peroral administration; details: route oral
Rattus norvegicus [20] = test: Triglyceride change in Sprague-Dawley rat after 10 mg/kg peroral administration; details: route oral
Rattus norvegicus [21] = test: Total Cholesterol change in Sprague-Dawley rat after 10 mg/kg peroral administration; details: route oral
[22] = biological target: T2, Peroxisome proliferator-activated receptor gamma; test: Binding affinity towards peroxisome proliferator activated receptor gamma (PPAR gamma): Weakly active
Rattus norvegicus [23] = test: Heart weight of Sprague-Dawley rat after 10 mg/kg peroral administration; details: route oral
[24] = biological target: T1, Peroxisome proliferator-activated receptor alpha; test: Binding affinity towards human peroxisome proliferator activated receptor gamma (PPAR alpha) by HTRF assay; Weakly active
[25] = biological target: T2, Peroxisome proliferator-activated receptor gamma; test: Binding affinity towards peroxisome proliferator activated receptor gamma (PPAR gamma); Not active
Outline: as §2

[26] = biological target: T1, Peroxisome proliferator-activated receptor alpha; test: Binding affinity towards peroxisome proliferator activated receptor alpha (PPAR alpha); weakly active
Rattus norvegicus [27] = test: Heart weight of Sprague-Dawley rat after 150 mg/kg peroral administration; details: route oral
Rattus norvegicus [28] = test: Total Cholesterol change in Sprague-Dawley rat after 150 mg/kg peroral administration; details: route oral
Rattus norvegicus [29] = test: Body weight of Sprague-Dawley rat after 150 mg/kg peroral administration; details: route oral
Rattus norvegicus [30] = test: Triglyceride change in Sprague-Dawley rat after 150 mg/kg peroral administration; details: route oral
Mus musculus [31] = test: Fasting plasma glucose levels after 150 mg/kg peroral administration in db/db Mouse; type: functional; details: route oral
Outline: as §1

[32] = biological target: T1, Peroxisome proliferator-activated receptor alpha; test: Binding affinity towards human peroxisome proliferator activated receptor alpha (PPAR alpha) by HTRF assay; Weakly active
Rattus norvegicus [33] = test: Brown adipose tissue weight in Sprague-Dawley rat after 150 mg/kg peroral administration; details: route oral
Mus musculus [34] = test: Fasting plasma glucose levels after 3 mg/kg peroral administration in db/db Mouse; type: functional; details: route oral
Outline: as §1

Mus musculus [35] = test: Fasting plasma glucose levels after 1 mg/kg peroral administration in db/db Mouse; type: functional; details: route oral
Outline: as §1

[36] = biological target: T2, Peroxisome proliferator-activated receptor gamma; test: Binding affinity towards human peroxisome proliferator activated receptor gamma (PPAR gamma) was determined by HTRF assay; weakly active

CCCc1cc(C(=O)OC)cc(Cl)c1OC(C(=O)O)c1ccccc1 (configuration not stated)
Ki [1]: 0.057 µM
Ki [2]: 8.53 µM

COC(=O)c1cc(C)c(OC(C(=O)O)c2ccccc2)c(C)c1 (configuration not stated)
Ki [1]: 0.225 µM
Ki [2]: > 10 µM

CCCc1c(O)c(C(=O)CC)cc(Cl)c1OC(C(=O)O)c1ccccc1 (configuration not stated)
Ki [1]: 0.293 µM
EC50 [3]: 3.76 µM
Ki [2]: 0.985 µM
EC50 [4]: 0.804 µM

CCCc1cc(C(=O)OC)cc(C)c1OC(C(=O)O)c1ccccc1 (configuration not stated)
Ki [1]: 0.028 µM
Ki [2]: 5.94 µM

CCCc1c(OC(C(=O)O)c2ccccc2)c(Cl)cc2c(CC)noc12 (configuration not stated)
Change (Rattus norvegicus [5]): -11%
Change (Rattus norvegicus [6]): -9%
Ki [7]: Partially active
FPG correction (Mus musculus [8]): 10%
BAT weight (Rattus norvegicus [9]): 0.34 g
Heart weight (Rattus norvegicus [10]): 1.22 g
Ki [1]: 0.038 µM
Body weight (Rattus norvegicus [11]): 312 g
EC50 [3]: 1.12 µM
FPG correction (Mus musculus [12]): 47%
EC50 [4]: 0.162 µM

CN(CCOc1ccc(CC2SC(=O)NC2=O)cc1)c1ccccn1.O=C(O)/C=C\C(=O)O (configuration not stated) [ROSIGLITAZONE MALEATE]
Change (Rattus norvegicus [6]): 1%
BAT weight (Rattus norvegicus [9]; 30 mg/kg): 0.74 g and 0.63 g
Ki [13]: Not Active
Body weight (Rattus norvegicus [11]; 30 mg/kg): 310 g and 322 g
Ki [14]: Not Active

CCCc1cc2c(C(F)(F)F)noc2c(CCC)c1OC(C(=O)O)c1ccc(CCc2ccccn2)cc1 (configuration not stated)
FPG correction (Mus musculus [15]): 75%
Ki [1]: 0.065 µM
EC50 [3]: 0.11 µM
Ki [2]: 0.197 µM
EC50 [4]: 0.028 µM

CCCc1cc2c(C(F)(F)F)noc2c(CCC)c1OC(C(=O)O)c1ccccc1 (configuration not stated)
Change (Rattus norvegicus [5]): -52%
Change (Rattus norvegicus [6]): -27%
BAT weight (Rattus norvegicus [9]): 0.28 g
Heart weight (Rattus norvegicus [10]): 1.05 g
FPG correction (Mus musculus [16]): 91%
Ki [1]: 0.037 µM
bioavailability [17]: 11%
Body weight (Rattus norvegicus [11]): 276 g
EC50 [3]: 0.365 µM
Ki [2]: 0.956 µM
EC50 [4]: 0.015 µM

CCCc1cc(C(=O)CC)c(O)c(CCC)c1OC(C(=O)O)c1ccccc1 (configuration not stated)
FPG correction (Mus musculus [15]): 42%
Change (Rattus norvegicus [5]): -8%
Change (Rattus norvegicus [6]): -7%
Body weight (Rattus norvegicus [18]): 290 g
BAT weight (Rattus norvegicus [9]): 0.34 g
BAT weight (Rattus norvegicus [19]): 0.29 g
Heart weight (Rattus norvegicus [10]): 1.06 g
FPG correction (Mus musculus [16]): 55%
Ki [1]: 0.081 µM
Change (Rattus norvegicus [20]): -64%
Body weight (Rattus norvegicus [11]): 294 g
EC50 [3]: 1.09 µM
Change (Rattus norvegicus [21]): -36%
Ki [22]: Partially active
Heart weight (Rattus norvegicus [23]): 1.11 g
EC50 [4]: 0.037 µM

Cc1cccc(Nc2cc(Cl)nc(SCC(=O)O)n2)c1C [PIRINIXIC ACID]
EC50 [24]: Partially active
FPG correction (Mus musculus [16]): 20%
Ki [13]: Not Active
Ki [25]: Not Active

CCCc1cc2c(C(F)(F)F)noc2c(CCC)c1O[C@@H](C(=O)O)c1ccccc1
Ki [7]: Partially active
EC50 [3]: 3.15 µM
Ki [26]: Partially active

CCCc1cc2c(CC)noc2c(CCC)c1OC(C(=O)O)c1ccccc1 (configuration not stated)
Ki [1]: 0.061 µM
EC50 [3]: 0.56 µM
Ki [2]: 2.68 µM
EC50 [4]: 0.08 µM

CC(C)(Oc1ccc(C(=O)c2ccc(Cl)cc2)cc1)C(=O)O [FENOFIBRIC ACID]
Heart weight (Rattus norvegicus [27]): 1.18 g
Change (Rattus norvegicus [28]): -18%
Body weight (Rattus norvegicus [29]): 308 g
Ki [1]: 35 µM
Change (Rattus norvegicus [30]): -23%
FPG correction (Mus musculus [31]): 17%
Ki [32]: Partially active
Ki [25]: Not Active
BAT weight (Rattus norvegicus [33]): 0.33 g

CCCc1cc(C(=O)OC)cc(CCC)c1OC(C(=O)O)c1ccccc1 (configuration not stated)
Ki [1]: 0.063 µM
Ki [2]: 1.1 µM

CCCc1cc2c(C(F)(F)F)noc2c(CCC)c1OC(C(=O)O)c1ccc(C(F)(F)F)cc1 (configuration not stated)
FPG correction (Mus musculus [15]): 83%
Change (Rattus norvegicus [5]): -41%
Change (Rattus norvegicus [6]): -32%
BAT weight (Rattus norvegicus [9]): 0.27 g
FPG correction (Mus musculus [34]): 41%
Heart weight (Rattus norvegicus [10]): 1.14 g
FPG correction (Mus musculus [35]): 21%
Ki [1]: 0.018 µM
Body weight (Rattus norvegicus [11]): 318 g
EC50 [3]: 0.079 µM
Ki [2]: 0.104 µM
EC50 [4]: 0.023 µM

CCCc1cc2c(C(F)(F)F)noc2c(CCC)c1OC(C(=O)O)c1ccc(C(C)C)cc1 (configuration not stated)
FPG correction (Mus musculus [15]): 61%
FPG correction (Mus musculus [34]): 31%

CCCc1cc2c(C(F)(F)F)noc2c(CCC)c1OC(C(=O)O)c1ccc(Cl)cc1 (configuration not stated)
FPG correction (Mus musculus [15]): 74%
Change (Rattus norvegicus [5]): -56%
Change (Rattus norvegicus [6]): -23%
BAT weight (Rattus norvegicus [9]): 0.22 g
FPG correction (Mus musculus [34]): 31%
Heart weight (Rattus norvegicus [10]): 1.17 g
Ki [1]: 0.105 µM
Body weight (Rattus norvegicus [11]): 297 g
EC50 [3]: 0.11 µM
Ki [2]: 0.175 µM
EC50 [4]: 0.01 µM

CCCc1c(OC(C(=O)O)c2ccccc2)ccc2c(C(F)(F)F)noc12 (configuration not stated)
FPG correction (Mus musculus [16]): -5%
Ki [1]: 0.098 µM
EC50 [3]: 4.6 µM
Ki [22]: Partially active
EC50 [4]: 0.836 µM

CCCc1c(OC(C(=O)O)c2ccccc2)ccc(C(=O)CC)c1O (configuration not stated)
Ki [7]: Partially active
Ki [36]: Partially active
Ki [26]: Partially active

CCCc1cc2c(C(F)(F)F)noc2c(CCC)c1OC(C(=O)O)c1ccc(OCc2ccccn2)cc1 (configuration not stated)
Change (Rattus norvegicus [5]): -47%
Change (Rattus norvegicus [6]): -38%
BAT weight (Rattus norvegicus [9]): 0.42 g
Heart weight (Rattus norvegicus [10]): 1.15 g
FPG correction (Mus musculus [16]; 30 mg/kg): 90% and 51%
Ki [1]: 0.064 µM
Body weight (Rattus norvegicus [11]): 297 g
EC50 [3]: 0.047 µM
Ki [2]: 0.268 µM
EC50 [4]: 0.019 µM

CCCc1cc2c(C(F)(F)F)noc2c(CCC)c1O[C@H](C(=O)O)c1ccccc1
FPG correction (Mus musculus [15]): 50%
Ki [1]: 0.012 µM
EC50 [3]: 0.194 µM
Ki [2]: 0.618 µM
